Compound activity as filed in PubChem BioAssay.
CHOP inhibitor: inhibitors of CHOP promoter induction, primary screen, cell-based, unfolded protein response, luciferase reporter | CHO-K1 CHOP-promoter luciferase, tunicamycin-induced, 15-18 h | inhibition, % at 10 µM | hit rate 3.8% among 220,000;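 active = compounds that reduced the stress-induced luciferase reporter signal by more than about 70% of percent inhibition, limit read from the data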
Wee1 stabilizer: Wee1 degradation inhibitors, primary screen, cell-based, HeLa, Wee1K328M-luciferase, luminescence; HeLa Luc-Wee1K328M stability; 100% = proteasome inhibitor MG132 effect; hit rate 1.2% among 220,000; reporter increase, % at 5 µM; Wee1-like protein kinase (Homo sapiens), P30291;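 active = activation above the mean of all tested compounds plus 3 SD, set per screening run, cut at about 8.8% in these data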;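 note: cells exposed to compound for 20 h before luminescence read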
L major viab: Leishmania major promastigote growth inhibition, primary screen. hit rate 9% among 200,000. AID 1063, 2008. Leishmania major promastigotes, resazurin fluorescence viability. inhibition, % at 10 µM;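 note: promastigotes grown with compound for 44 hours at 28 °C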
Arbovirus inh: antivirals against arbovirus infection, primary screen, cell-based, full library, 10K replicate subset; hit rate 0.37% among 200,000; inhibition, % at 10 µM; AID 1251, 2008; arbovirus infection cell-based antiviral screen; in the data active = inhibition above about 30%
PKD1 inh: inhibitors of human PKD1 kinase, biochemical, fluorescence polarization; hit rate 0.056% among 200,000; inhibition, % (test concentration not listed); PKD1 kinase fluorescence polarization assay; Serine/threonine-protein kinase D1 (Homo sapiens), Q15139; AID 797, 2007
Target sequence (Q15139 whole entry, looked up): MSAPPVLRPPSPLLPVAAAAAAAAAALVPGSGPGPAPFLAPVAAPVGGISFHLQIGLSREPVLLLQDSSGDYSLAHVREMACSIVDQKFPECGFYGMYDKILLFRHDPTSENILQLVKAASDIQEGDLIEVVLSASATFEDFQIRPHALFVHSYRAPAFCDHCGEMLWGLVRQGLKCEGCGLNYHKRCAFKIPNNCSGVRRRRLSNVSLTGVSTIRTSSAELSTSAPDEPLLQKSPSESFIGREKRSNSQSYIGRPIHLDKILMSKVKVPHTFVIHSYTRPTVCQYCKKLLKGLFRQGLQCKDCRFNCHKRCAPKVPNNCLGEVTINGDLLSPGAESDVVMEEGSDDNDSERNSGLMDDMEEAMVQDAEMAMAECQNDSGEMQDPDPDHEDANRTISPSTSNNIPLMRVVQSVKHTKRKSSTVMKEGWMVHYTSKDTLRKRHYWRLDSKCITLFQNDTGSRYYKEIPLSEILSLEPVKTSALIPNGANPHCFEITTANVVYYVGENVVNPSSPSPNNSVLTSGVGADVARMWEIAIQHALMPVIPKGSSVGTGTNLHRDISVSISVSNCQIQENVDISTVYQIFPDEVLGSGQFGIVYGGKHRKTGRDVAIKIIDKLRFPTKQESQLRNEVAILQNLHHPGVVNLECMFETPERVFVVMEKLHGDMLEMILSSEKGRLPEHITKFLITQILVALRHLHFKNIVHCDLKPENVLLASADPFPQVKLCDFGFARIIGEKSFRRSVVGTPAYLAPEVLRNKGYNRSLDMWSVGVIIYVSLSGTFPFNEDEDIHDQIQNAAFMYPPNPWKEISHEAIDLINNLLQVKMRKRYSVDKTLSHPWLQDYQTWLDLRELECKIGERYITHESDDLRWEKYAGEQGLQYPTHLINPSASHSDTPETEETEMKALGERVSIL
Rad51 HR inh: human RAD51 strand exchange inhibitors, primary screen, biochemical, fluorescence; hit rate 0.085% among 200,000; inhibition, % at 10 µM; hRad51 DNA strand exchange, fluorescence dequenching; DNA repair protein RAD51 homolog 1 (Homo sapiens), Q06609;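 active = inhibition above 40% at the single screening dose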
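material = hRad51 filaments on single-stranded DNA | reagent = Donor/quencher-labelled 47-bp dsDNA substrate | compound = 10 µM final, single point | schedule = strand-exchange reaction 15 min at room temperature | measured by = fluorescein emission 520 nm, excitation 485 nm | read-out basis = % inhibition versus plate control and blank means | benchmarks = plate controls and plate blanks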
Numbers stand for hits; n = inactive; x = no result shown. In the library only some 12% were active in any assay of this set; here they are far more common. Cut-off read from the data, not from the text of the source, unless noted: active = inhibition above about 50%; inactive = the rest.

SMILES	CHOP inhibitor	Wee1 stabilizer	L major viab	Arbovirus inh	PKD1 inh	Rad51 HR inh
CC12COC3(C(=O)Nc4ccc(F)cc4)CC1CCC32C (stereo not drawn)	n	n	n	n	n	n
C=CCNC(=O)COc1ccc(S(=O)(=O)Nc2ccc(OCC)cc2)cc1	n	n	60	n	n	n
Cc1cccc2cc(CN(C(=S)NCC(C)C)C3CCCC3)c(=O)[nH]c12	n	n	64.7	n	n	n
COC(=O)CCN(C(=O)c1ccc(C)c([N+](=O)[O-])c1)c1ccccn1	n	10.0	n	n	n	n
N#CC1=C(SCc2ccccc2)NC(=O)CC1c1cccc(O)c1 (stereo not drawn)	n	n	61.8	n	n	n
CN(C)c1ccc(C(=S)NC2CCCCC2)cc1	n	10	n	n	n	n
O=C(CSCC(=O)NCc1ccco1)NCc1ccco1	n	n	n	n	n	n
CCn1c(CC(=O)Nc2ccccc2)n[nH]c1=S	n	n	n	n	n	n
COc1ccc(-n2nc3c(c2NC(=O)c2ccc(S(=O)(=O)N4CCOCC4)cc2)CS(=O)(=O)C3)cc1	n	n	n	n	n	n
CC(C)CC(NC(N)=O)C(=O)NCCc1ccc(Cl)cc1 (stereo not drawn)	n	10.6	n	n	n	n
Oc1ccccc1C1CC(c2cccs2)=NC(c2cccc(Br)c2)N1 (stereo not drawn)	n	n	n	n	n	n
CCn1c(CCNC(=O)c2ccc(OC)cc2)nnc1SCC(=O)Nc1ccccc1F	n	n	n	n	n	n
COc1ccc(-n2c(C)nc3cc(C(=O)NCc4ccc5c(c4)OCO5)ccc32)cc1	n	n	82.6	n	n	n
CCCCN(CCCC)S(=O)(=O)c1ccc(NS(=O)(=O)c2ccc(NC(C)=O)cc2)cc1	93	n	n	n	n	n
Cc1ccc(S(=O)(=O)NCCSc2nnnn2-c2ccccc2)cc1	n	n	n	n	n	n
COc1ccc(CCN2CN(S(=O)(=O)c3ccc(OC)cc3)c3nc4ccccc4nc32)cc1	n	n	85	n	n	n
CC(C)C1C(c2ccccc2)NC(c2ccccc2)CC1(O)c1ccc(F)cc1 (stereo not drawn)	80	n	x	x	x	x
O=C(CCN1CCCCC1)NNC(=S)NC(=O)c1ccc(Br)cc1	n	n	75.0	n	n	n
Fc1ccc(/C=N/Nc2ccccn2)cc1	n	n	69	n	n	n
O=C(Cc1csc(-c2ccccc2)n1)Nc1ccc(C(F)(F)F)cc1	83	n	87	n	n	n
COc1ccc(/C=N/NC(=O)COc2ccc(Cl)cc2Cl)cc1Cn1nc(C)cc1C	93	n	n	n	n	n
COc1cc(-c2nnc(SCc3ccccc3Cl)o2)cc(OC)c1OC	n	n	n	n	n	x
Cc1ccc(S(=O)(=O)n2nnc3ccccc32)c(C)c1C	n	n	n	n	n	n
CNc1cc(CSc2ccc(Cl)cc2)nc(C)n1	n	n	n	n	n	n
COC/C=C/C1=CC2=CC(=O)C(C)(OC(=O)c3cnc4ccccc4n3)C(=O)C2=CN1c1cccc(C#N)c1 (stereo not drawn)	x	x	x	x	x	n
SMILES	CHOP inhibitor	Wee1 stabilizer	L major viab	Arbovirus inh	PKD1 inh	Rad51 HR inh
CCOC(=O)c1c(C)[nH]c(C)c1C(=O)COC(=O)c1cc2ccccc2cc1O	n	n	n	n	n	n
C=CCc1c(C)[nH]c2c(OC)cccc2c1=S	n	n	76	n	n	n
Cc1ccccc1C(=O)NC1CCN(Cc2nnnn2Cc2ccccc2)CC1	n	n	n	n	n	n
Cc1cc2c(cc1C)NC(=O)CC(C(F)(F)C(F)(F)C(F)(F)F)=N2	73	n	n	n	n	n
CCCC1C2CN(C(C)C)CC=C2C(C#N)=C(N)C1(C#N)C#N (stereo not drawn)	n	n	76.4	n	n	x
CC(=O)/C(=C\N(C)C)Sc1ccc(Cl)cc1	n	9.1	x	x	x	n
COC(=O)c1c(NC(=O)C2CC(=O)NN2Cc2ccccc2)sc(C)c1C (stereo not drawn)	n	n	100	n	n	n
Cc1ccc(S(=O)(=O)N(CCC(=O)O)Cc2ccc(Cl)cc2)cc1	n	n	n	n	n	n
Cc1ccc(N2C(=O)CC(Nc3ccc(Cl)c(S(=O)(=O)N(C)C)c3)C2=O)c(C)c1 (stereo not drawn)	n	n	n	n	n	n
COc1ccc(NCc2nnc(SCc3ccc(Cl)cc3)n2-c2ccccc2)cc1	n	n	n	n	n	x
COc1ccc(COc2cc(-c3cccc(OC)c3)nc3ccc(NC(=O)c4ccc(Cl)cc4)cc23)cc1	n	n	n	n	n	n
CCN1CCc2c(C#N)c(NCc3ccccc3)nc(N(CC)CC)c2C1	n	n	98	n	n	n
O=C(NCCCN1CCOCC1)C1Cc2c(ccc3ccccc23)O1 (stereo not drawn)	n	n	69.3	n	n	n
CCCCNC(=O)COC(=O)CNC(=O)c1cc(Cl)cc([N+](=O)[O-])c1	n	n	n	n	n	n
